Shown are actives, neighbours in structure and some others; about 3.4% of the full set was active somewhere.
CHRM1 agonist: human M1 muscarinic receptor agonists, primary screen, Fluo-8 calcium fluorescence, CHO-K1 cells, HTS | CHO-K1 hM1, agonist mode; 0% DMSO, 100% acetylcholine EC100 | activation, % at 3 µM | 0.33% of 360,000 active | Muscarinic acetylcholine receptor M1 (Homo sapiens), P11229 | AID 588814, 2011;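 active = activation above the run's mean compound activation plus 3 SD, cut at about 16% in these data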;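 note: peak over basal fluorescence ratio within a 140 s kinetic read after compound addition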
Target sequence (P11229 whole entry, looked up): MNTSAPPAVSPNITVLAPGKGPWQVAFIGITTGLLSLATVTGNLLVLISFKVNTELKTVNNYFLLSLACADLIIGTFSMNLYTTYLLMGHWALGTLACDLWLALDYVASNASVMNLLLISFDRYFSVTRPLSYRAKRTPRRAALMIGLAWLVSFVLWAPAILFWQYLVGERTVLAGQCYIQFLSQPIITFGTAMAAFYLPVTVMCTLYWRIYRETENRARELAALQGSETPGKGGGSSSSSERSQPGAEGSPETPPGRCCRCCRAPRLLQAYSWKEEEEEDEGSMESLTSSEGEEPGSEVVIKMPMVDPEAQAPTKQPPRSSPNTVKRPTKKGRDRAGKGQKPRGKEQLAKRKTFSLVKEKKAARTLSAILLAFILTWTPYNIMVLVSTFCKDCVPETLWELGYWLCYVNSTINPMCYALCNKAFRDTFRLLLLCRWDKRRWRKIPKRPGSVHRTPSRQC
TAAR1 antag: human TAAR1 antagonists, primary screen, Fluo-8 calcium fluorescence, CHO RD-HGA16 cells. Trace amine-associated receptor 1 (Homo sapiens), Q96RJ0. antagonist. inhibition, % at 3 µM. 1.5% of 360,000 active. AID 624466, 2012;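 active = inhibition above a per-plate cutoff, the mean inhibition of test compounds on that plate plus 3 SD, cut at about 49% in these data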;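 note: 0% = DMSO plus EC80 beta-PEA response and 100% = DMSO alone without agonist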
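Test system: RD-HGA16 CHO cells with stable hTAAR1 and Gα16 / Probe or stimulus: EC80 β-phenethylamine stimulus / Times: seeding 17-24 h prior, 75-min 37 °C, 30-min RT dye loading / Detection: Fluo-8 calcium-sensitive fluorescence / Read-out basis: % inhibition scaled between DMSO and EC80 PEA controls / Repeats: singlicate, one well per test compound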
TAAR1 agonist: human TAAR1 agonists, primary screen, Fluo-8 calcium fluorescence, CHO RD-HGA16 cells | 0.99% of 360,000 active | vehicle wells 0%, saturating PEA agonist 100% | Trace amine-associated receptor 1 (Homo sapiens), Q96RJ0 | activation, % at 3 µM;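 active = activation above the mean activation of all test compounds in the run plus 3 SD, cut at about 38% in these data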
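System: CHO-derived RD-HGA16 cells with stable Gα16 and human TAAR1 / Times: 17-24 h plating, Fluo-8 75 min 37 °C, 30 min RT / Technique: calcium-sensitive Fluo-8 signal, excitation 470-495, emission 515-575 nm / Measure: % activation relative to PEA EC100 response / Benchmarks: DMSO and PEA EC100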
CHRM1 PAM: human M1 muscarinic receptor positive allosteric modulators, primary screen, CHO-K1 cells, Fluo-8 calcium fluorescence, 1536-well; AID 588819, 2011; activation, % at 3 µM; CHO-K1 hM1, ACh EC20; 0% = ACh EC20, 100% = maximal ACh; 0.088% of 360,000 active; in the data active = activation above about 19%, passing the limit was not always enough
CHRM1 antagonist: human M1 muscarinic receptor antagonists, primary screen, CHO-K1 cells, Fluo-8 calcium fluorescence, 1536-well. 1.3% of 360,000 active. CHO-K1 hM1, ACh EC80 antagonist. inhibition, % at 3 µM. AID 588852, 2011. Muscarinic acetylcholine receptor M1 (Homo sapiens), P11229;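 active = percent inhibition above its own plate's cutoff, namely the mean of that plate's compound wells plus 3 SD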;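 note: peak over basal fluorescence ratio during 140 s after agonist addition; 0% = ACh EC80 plus DMSO and 100% = DMSO alone without agonist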
TAAR1 ag confirm: human TAAR1 agonists, retest of hits, confirmation, Fluo-8 calcium fluorescence, CHO RD-HGA16 cells. shares compounds with TAAR1 agonist. scaled: DMSO 0%, maximal phenethylamine 100%. activation, % at 3 µM. 82% of 2,400 active. AID 651783, 2012;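 active = activation above a cutoff set at the run's mean compound activation plus 3 SD, cut at about 39% in these data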
Ga16 ag counter: nonselective calcium mobilization agonists, CHO-Ga16 cells, counter-screen for hTAAR1 agonist project, cell-based, fluorescence, CHO-Ga16 parental line; shares compounds with TAAR1 agonist; Fluo-8 calcium fluorescence; normalized to maximal ATP response, DMSO zero; activation, % at 3 µM; 50% of 2,400 active; AID 651787, 2012;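 active = activation above the run cutoff, the mean activation over all tested wells plus 3 SD, cut at about 12% in these data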;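 note: 0% = DMSO wells and 100% = maximal ATP response on the peak over basal ratio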
TAAR1 desens: TAAR1 desensitization by agonist hits, confirmation, counter-screen for TAAR1 agonist project, cell-based, fluorescence, tachyphylaxis. shares compounds with TAAR1 agonist. CHO RD-HGA16 hTAAR1, Fluo-8 calcium, beta-PEA response inhibition. inhibition, % at 3 µM. 46% of 2,400 active;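 active = inhibition above the run cutoff, the mean inhibition of all test compounds plus 3 SD, cut at about 49% in these data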;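 note: beta-PEA stimulus applied at its EC80; loss of beta-PEA calcium signal after compound pretreatment read as receptor desensitization; 0% = DMSO with beta-PEA at EC80 and 100% = DMSO alone without agonist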
Ga16 nonsel ant: inhibition of ATP-evoked calcium response in CHO-Ga16 cells, counter-screen for TAAR1 agonist project, cell-based, fluorescence; shares compounds with TAAR1 agonist; CHO-Ga16 ATP-induced calcium, Fluo-8 fluorescence; inhibition, % at 3 µM; 39% of 2,400 active; AID 651952, 2012;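 active = inhibition above the plate's mean compound inhibition plus 3 SD, computed per plate, cut at about 22% in these data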;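 note: 0% = EC80 ATP with DMSO and 100% = DMSO wells without ATP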
The depositor's hits bear a star; . = no result shown.

SMILES	CHRM1 agonist	TAAR1 antag	TAAR1 agonist	CHRM1 PAM	CHRM1 antagonist	TAAR1 ag confirm	Ga16 ag counter	TAAR1 desens	Ga16 nonsel ant
CCOC(=O)C1=C(C)NC(=O)NC1c1ccc(N(C)C)cc1 (stereo unspecified)	-10	-13	0	-1	1	.	.	.	.
CCOc1ccc(-c2c(C(=O)N/N=C/c3ccc(C)cc3)nnn2-c2nonc2N)cc1	19*	34	122*	18	-15	118*	73*	76*	48*
C=CCn1c(SCC(=O)NCCc2ccccc2)nnc1C(C)NC(=O)c1cccs1 (stereo unspecified)	-4	-9	49*	10	-5	66*	1	16	11
C[C@@H]1CN([C@@H](C)CO)C(=O)CCCn2nncc2CO[C@H]1CN(C)CC1CC1	.	-7	2	.	.	.	.	.	.
COc1cc(-c2cc(C(=O)NCc3ccc(S(N)(=O)=O)cc3)c3ccccc3n2)cc(OC)c1OC	1	32	1	7	-10	.	.	.	.
CCCNS(=O)(=O)c1ccc(Oc2ncc(C(F)(F)F)cc2Cl)cc1	9	39	53*	5	2	40*	23*	29	17
C=CCC[C@@H](Cc1ccc(F)cc1)C(=O)OC[C@@H]1CCCN1C(=O)[C@H](CC=C)CC(=O)N[C@H](CO)Cc1ccccc1	-5	11	8	-2	9	.	.	.	.
CC1C(c2ccccc2)OCCN1C(=S)Nc1ccc(S(=O)(=O)N2CCCCC2)cc1 (stereo unspecified)	-3	10	55*	3	-2	56*	7	34	32*
CC(C)(C)c1ccc(C(=O)NC(=S)NNC(=O)c2cccs2)cc1	92*	105*	174*	-28	27*	159*	129*	107*	102*
COc1ccc(C(C#N)c2nc3ccccc3nc2Cl)cc1 (stereo unspecified)	-5	-3	1	1	8	.	.	.	.
Nc1nc2ncccn2c1-c1ccc(F)c(F)c1	.	-12	4	.	.	.	.	.	.
ClC(Cl)(c1nnnn1-c1ccccc1)c1nnnn1-c1ccccc1	-7	38	58*	8	4	52*	24*	36	29*
CCOC(=O)CN1C(=O)S/C(=C/c2ccc(N3CCCCC3)o2)C1=O	6	29	29	8	-29	.	.	.	.
CCc1c(Cc2cccc(F)c2)ncn1CCc1ccccc1OC	.	-18	40*	.	.	50*	5	15	13
Cc1nc(N)nc(N)c1/C=C/C(C)(C)c1ccc(Cl)cc1	-3	40	53*	-4	10	72*	42*	72*	48*
CCOc1ccc(-c2c(C(=O)N/N=C/c3ccccc3)nnn2-c2nonc2N)cc1	-4	-15	51*	-2	4	43*	30*	13	15
O=C(Nc1ccccc1F)c1coc(=O)c(Br)c1	0	-12	5	6	1	.	.	.	.
O=C(O)/C=C/C(=O)NCc1csc2ccccc12	-2	.	.	2	-4	.	2	.	4

Screening results as filed in PubChem.
